In ChEMBL document CHEMBL4622996, “Discovery of Vixotrigine: A Novel Use-Dependent Sodium Channel Blocker for the Treatment of Trigeminal Neuralgia” (ACS Med Chem Lett, 2020):

Key:
[1] = Volume of distribution in steady state in monkey at 0.5 mg/kg, iv; format: ADME, organism-based, Macaca mulatta; settings: rhesus monkey, in vivo, read-out: Vdss
Cytochrome P450 2B6 = biological target: T1, Cytochrome P450 2B6 (Homo sapiens, UniProt P20813); assay: Inhibition of CYP2B6 (unknown origin); format: ADME
T1 sequence (P20813 whole entry): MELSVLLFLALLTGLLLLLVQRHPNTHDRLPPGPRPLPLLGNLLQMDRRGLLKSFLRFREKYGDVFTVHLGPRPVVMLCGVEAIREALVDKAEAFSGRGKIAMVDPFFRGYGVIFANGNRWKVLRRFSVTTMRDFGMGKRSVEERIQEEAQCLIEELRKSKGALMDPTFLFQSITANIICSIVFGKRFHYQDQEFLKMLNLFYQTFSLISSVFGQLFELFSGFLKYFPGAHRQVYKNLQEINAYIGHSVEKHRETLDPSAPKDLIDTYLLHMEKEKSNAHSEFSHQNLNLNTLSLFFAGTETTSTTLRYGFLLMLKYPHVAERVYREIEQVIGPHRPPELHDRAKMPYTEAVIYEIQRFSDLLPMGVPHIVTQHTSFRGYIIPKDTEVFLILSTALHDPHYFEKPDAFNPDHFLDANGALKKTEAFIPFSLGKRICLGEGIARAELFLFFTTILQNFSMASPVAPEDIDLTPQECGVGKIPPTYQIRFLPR

[2] = Tmax in monkey at 3 mg/kg, po; format: ADME, organism-based, Macaca mulatta; settings: rhesus monkey, in vivo
[3] = Half life in monkey at 0.5 mg/kg, iv; format: ADME, organism-based, Macaca mulatta; settings: rhesus monkey, in vivo
[4] = Total blood clearance in rat blood at 0.5 mg/kg, iv; format: ADME, organism-based
[5] = Aqueous solubility of the compound in FeSSIF; format: physicochemical
[6] = Volume of distribution in steady state in rat at 0.5 mg/kg, iv; format: ADME, organism-based; settings: in vivo, read-out: Vdss
[7] = Free plasma concentration in complete Freund's adjuvant-induced rat model at 1 mg/kg, po measured after 1 hr; format: ADME, organism-based; settings: in vivo
[8] = biological target: T2, Solute carrier organic anion transporter family member 1B3 (Homo sapiens, UniProt Q9NPD5); assay: Inhibition of OATP1B3 (unknown origin)
T2 sequence (Q9NPD5 whole entry): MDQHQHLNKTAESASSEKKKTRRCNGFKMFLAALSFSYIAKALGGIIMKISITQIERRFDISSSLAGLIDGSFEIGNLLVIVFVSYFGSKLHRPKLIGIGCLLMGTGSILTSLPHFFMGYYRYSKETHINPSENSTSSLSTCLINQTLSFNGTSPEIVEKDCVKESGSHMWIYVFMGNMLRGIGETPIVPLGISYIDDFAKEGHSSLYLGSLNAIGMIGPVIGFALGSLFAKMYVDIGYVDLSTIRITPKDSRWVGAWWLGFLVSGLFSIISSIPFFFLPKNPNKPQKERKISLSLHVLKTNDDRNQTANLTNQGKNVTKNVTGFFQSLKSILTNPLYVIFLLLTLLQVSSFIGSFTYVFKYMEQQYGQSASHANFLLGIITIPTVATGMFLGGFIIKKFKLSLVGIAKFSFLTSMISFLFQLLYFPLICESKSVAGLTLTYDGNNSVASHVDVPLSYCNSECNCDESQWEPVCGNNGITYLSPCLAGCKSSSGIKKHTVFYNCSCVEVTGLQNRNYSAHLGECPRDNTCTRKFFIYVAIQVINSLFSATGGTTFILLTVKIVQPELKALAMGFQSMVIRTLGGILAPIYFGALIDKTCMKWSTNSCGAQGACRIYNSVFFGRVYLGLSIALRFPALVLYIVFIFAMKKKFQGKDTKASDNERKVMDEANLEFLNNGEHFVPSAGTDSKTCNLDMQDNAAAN

[9] = biological target: T3, Solute carrier family 22 member 6 (Homo sapiens, UniProt Q4U2R8); assay: Inhibition of OAT1 (unknown origin)
T3 sequence (Q4U2R8 whole entry): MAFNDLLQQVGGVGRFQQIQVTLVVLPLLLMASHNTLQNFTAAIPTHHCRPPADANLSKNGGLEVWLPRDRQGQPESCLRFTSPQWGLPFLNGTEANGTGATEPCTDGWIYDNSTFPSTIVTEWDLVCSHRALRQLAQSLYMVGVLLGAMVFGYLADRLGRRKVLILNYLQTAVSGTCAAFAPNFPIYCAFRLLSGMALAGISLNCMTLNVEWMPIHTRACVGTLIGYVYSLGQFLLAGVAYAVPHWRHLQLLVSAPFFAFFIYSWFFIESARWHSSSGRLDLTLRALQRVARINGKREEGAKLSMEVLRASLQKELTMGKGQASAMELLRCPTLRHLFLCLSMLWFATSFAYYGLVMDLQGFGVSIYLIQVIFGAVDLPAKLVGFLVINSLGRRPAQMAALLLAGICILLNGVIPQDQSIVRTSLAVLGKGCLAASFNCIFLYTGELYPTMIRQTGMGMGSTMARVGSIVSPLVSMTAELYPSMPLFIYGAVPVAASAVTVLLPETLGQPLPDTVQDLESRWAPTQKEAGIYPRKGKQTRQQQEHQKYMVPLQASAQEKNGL

[10] = biological target: T4, Amine oxidase [flavin-containing] A (Homo sapiens, UniProt P21397); assay: Inhibition of MAO-A (unknown origin)
T4 sequence (P21397 whole entry): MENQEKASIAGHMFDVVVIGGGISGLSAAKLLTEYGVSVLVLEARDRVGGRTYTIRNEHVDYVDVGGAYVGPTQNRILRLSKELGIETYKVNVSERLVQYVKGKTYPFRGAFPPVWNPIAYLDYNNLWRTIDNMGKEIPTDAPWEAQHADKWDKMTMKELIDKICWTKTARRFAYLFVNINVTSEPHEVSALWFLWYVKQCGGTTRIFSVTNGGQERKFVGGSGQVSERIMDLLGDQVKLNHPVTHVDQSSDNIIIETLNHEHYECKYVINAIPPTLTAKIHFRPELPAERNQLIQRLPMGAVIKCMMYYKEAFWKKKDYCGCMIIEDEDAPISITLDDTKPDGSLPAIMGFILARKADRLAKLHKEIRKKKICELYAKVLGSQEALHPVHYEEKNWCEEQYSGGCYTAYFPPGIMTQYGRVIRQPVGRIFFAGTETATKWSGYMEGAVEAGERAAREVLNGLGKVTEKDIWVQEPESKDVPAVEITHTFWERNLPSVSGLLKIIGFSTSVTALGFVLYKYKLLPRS

Rattus norvegicus = assay: Antiinflammatory activity in complete Freund's adjuvant-induced rat model assessed as inhibition of CFA-induced hypersensitivity to pain administered orally at a single dose; format: functional; settings: po
[11] = Plasma concentration in rat after measuring the spontaneous locomotor activity at 60 mg/kg, po measured after 60 mins post dose; format: ADME, organism-based
Method in brief: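 Male rats, spontaneous locomotor activity test; oral doses 60, 100 or 300 mg/kg given 30 min before the session; plasma sampled 60 min postdose at 60 mg/kg.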

[12] = Half life in rat at 0.5 mg/kg, iv; format: ADME, organism-based; settings: in vivo
[13] = Volume of distribution in steady state in dog at 0.5 mg/kg, iv; format: ADME, organism-based, Canis lupus familiaris; settings: in vivo, read-out: Vdss
[14] = Tmax in dog at 3 mg/kg, po; format: ADME, organism-based, Canis lupus familiaris; settings: in vivo
[15] = Tmax in rat at 3 mg/kg, po; format: ADME, organism-based; settings: in vivo

For `Cl.NC(=O)[C@@H]1CC[C@H](c2ccc(OCc3ccccc3F)cc2)N1` [RAXATRIGINE HYDROCHLORIDE], the Vd [1] was 2 L/kg, the IC50 (Cytochrome P450 2B6) was 31 µM and the Tmax [2] was 120 min. For the same compound, the half-life [3] was 300 min, the clearance [4] was 39 mL/min/kg and the solubility [5] was 6900 µg/mL. The Vd [6] was 2 L/kg, the “Cp(f)” value [7] was 7.8 ng/mL and the “inhibition (INH)” value [8] was “Not Active”. For the same compound, the “inhibition (INH)” value [9] was “Not Active”, the Ki [10] was greater than 10 µM and the ED50 (Rattus norvegicus) was 0.91 mg/kg. It also gave a concentration at 1 h [11] of 13100 ng/mL, a half-life [12] of 48 min and a Vd [13] of 2 L/kg. It also gave a Tmax [14] of 45 min and a Tmax [15] of 30 min.
